Read-outs that look alike come from different tables or passages of the source.
Experiments:
[1] = Phase I hepatic impairment study: safety and tolerability; format: in vivo, human
Outline: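 Adults with chronic, stable hepatic impairment graded by Child-Pugh score (mild 5–6, moderate 7–9, severe 10–15), plus healthy controls matched on age, BMI and sex. All received a single oral 20 mg dose of test compound with ~240 mL water after an overnight fast of ≥10 h. Inpatient from day −1 to day 4, with repeated clinical and laboratory safety evaluations through day 4. AEs were queried by contact ~14 days post-dose.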

[2] = for AUC0–24 GMR (90% CI) / AUC0–inf GMR (90% CI) / C max GMR (90% CI): GMR = 100 × (test/reference); for increase in AUC0–inf compared with matched controls / increase in C max compared with matched controls: single oral 20 mg
[3] = design: AUC0–t / AUC0–inf: unit not given beside the values; settings: cited from earlier work
[4] = design: unit not given beside the values; settings: subjects who received futibatinib alone; cited from earlier work
cytochrome P450 (CYP450) = settings: in vitro; cited from earlier work
[5] = cited from earlier work
clinical = settings: human, in vivo, po, 20 mg, T max
[6] = cited from earlier work; remark: listed apart in the source
[7] = healthy male adults; cited from earlier work
[8] = hepatic impairment groups vs overall healthy control group, range over groups
[9] = mild HI vs matched healthy control
[10] = mild HI vs overall healthy control cohort
[11] = moderate HI vs matched healthy control
[12] = moderate HI vs overall healthy control cohort
[13] = severe HI vs matched healthy control
[14] = severe HI vs overall healthy control cohort
[15] = healthy subjects, fasted conditions

SMILES: C=CC(=O)N1CC[C@H](n2nc(C#Cc3cc(OC)cc(OC)c3)c3c(N)ncnc32)C1 [futibatinib, Futibatinib]
- laboratory results ([1]; all cohorts): No unexpected findings or remarkable trends
- study discontinuations due to TEAEs ([1]; all cohorts): no study discontinuations
- total TEAEs reported (all grade 1) ([1]; all cohorts, 38 participants): four
- participants reporting TEAEs ([1]; moderate hepatic impairment cohort): No participants
- participants reporting TEAEs ([1]; severe hepatic impairment cohort): No participants
- tolerability ([1]; single oral 20 mg, all groups): well‐tolerated
- geometric mean C max greater than in corresponding matched healthy control group ([2]; across the hepatic impairment groups): 10%–43%
- geometric mean AUC greater than in corresponding matched healthy control group ([2]; across the hepatic impairment groups, AUC0–24, AUC0–t, AUC0–inf): 17%–21%
- mean percentage of AUC0–inf extrapolated ([2]; all groups): < 2%
- GMRs for AUC [2, 8]: 85.9% to 122.5%
- GMRs for C max [2, 8]: 113.5% to 117.9%
- AUC0–24 GMR (90% CI) [2, 9]: 121.19 (74.27–197.74) %
- AUC0–inf GMR (90% CI) [2, 9]: 120.79 (73.89–197.47) %
- C max GMR (90% CI) [2, 9]: 142.53 (103.42–196.44) %
- AUC0–24 GMR (90% CI) [2, 10]: 85.92 (54.94–134.38) %
- AUC0–inf GMR (90% CI) [2, 10]: 85.66 (54.70–134.15) %
- C max GMR (90% CI) [2, 10]: 113.52 (82.50–156.21) %
- increase in futibatinib exposure versus healthy matched controls ([2]; mild hepatic impairment): 21%–43%
- increase in AUC0–inf compared with matched controls ([2]; mild hepatic impairment): 21%
- increase in C max compared with matched controls ([2]; mild hepatic impairment): 43%
- AUC0–24 GMR (90% CI) [2, 11]: 119.62 (54.08–264.61) %
- AUC0–inf GMR (90% CI) [2, 11]: 119.61 (53.90–265.45) %
- C max GMR (90% CI) [2, 11]: 114.85 (75.38–175.00) %
- AUC0–24 GMR (90% CI) [2, 12]: 122.20 (64.51–231.48) %
- AUC0–inf GMR (90% CI) [2, 12]: 122.49 (64.50–232.63) %
- C max GMR (90% CI) [2, 12]: 117.90 (82.04–169.44) %
- increase in futibatinib exposure versus healthy matched controls ([2]; moderate hepatic impairment): 15%–20%
- increase in AUC0–inf compared with matched controls ([2]; moderate hepatic impairment): 20%
- increase in C max compared with matched controls ([2]; moderate hepatic impairment): 15%
- AUC0–24 GMR (90% CI) [2, 13]: 116.91 (57.52–237.60) %
- AUC0–inf GMR (90% CI) [2, 13]: 118.23 (57.79–241.87) %
- C max GMR (90% CI) [2, 13]: 109.64 (66.62–180.44) %
- AUC0–24 GMR (90% CI) [2, 14]: 117.62 (67.44–205.13) %
- AUC0–inf GMR (90% CI) [2, 14]: 118.57 (67.46–208.38) %
- C max GMR (90% CI) [2, 14]: 117.78 (87.42–158.68) %
- increase in AUC0–inf compared with matched controls ([2]; severe hepatic impairment): 18%
- increase in C max compared with matched controls ([2]; severe hepatic impairment): 10%
- increase in futibatinib exposure versus healthy matched controls ([2]; severe mild hepatic impairment (so in the source)): 10%–18%
- median T max ([3]; fed conditions): 4.0 h
- bioavailability lower under fed versus fasted conditions ([3]; fed versus fasted): 11.2%
- AUC0–inf [3, 15]: 625.7
- AUC0–t [3, 15]: 617.8
- AUC0–inf [4]: 941
- AUC0–t [4]: 934.0
- contribution of CYP450–related metabolism to the overall metabolism (cytochrome P450 (CYP450)): ~ 50%
- impact of futibatinib on the PKs of CYP3A substrates [5]: no impact
- futibatinib exposure increase ([5]; co‐administered with itraconazole): 40%–50%
- futibatinib exposure decrease ([5]; co‐administered with rifampin): 50%–60%
- Tmax (clinical): 1.75 h
- accumulation ([6]; after repeat once daily doses): no accumulation
- mean half‐life ([6]; patients with cancer and healthy subjects): ~ 3 h
- dose proportionality of exposure ([6]; up to 80 mg): Dose‐proportional exposure increases
- total amount of unchanged futibatinib in urine and feces [7]: negligible
